Reference: ChEMBL document CHEMBL1125387, “Synthesis and biological action of the aminotetrahydroisoquinocarbazoles and related compounds: a new class of compounds with antiarrhythmic activity” (1992)

test system: Mus musculus; assay: Antiarrhythmic activity in chloroform induced ventricular arrhythmia in mice, 15 min before exposure to chloroform intraperitoneal administration; assay type: functional, Heart; conditions: not given
Outline: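 Female ICR mice (20-25 g) dosed ip; 15 min later placed 2 min in 2-L glass chamber saturated with chloroform vapor (150 mL chloroform warmed at 33 °C). Chest opened, ventricular ECG recorded 1 min via silver electrodes. Dose judged effective if ventricular rate <400 bpm just after thoracotomy; 3-10 mice per dose level; ED50 for protection from ventricular tachycardia calculated.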

**Q.** `Cl.N[C@@H]1Cc2c3n(c4cccc(O)c24)C(=O)C[C@H]2CCC[C@@H]1[C@@H]32` (stereo in doubt; (+)-10) was tested. Which ED50 did it give?
**A.** 5 mg/kg

same assay, conditions: Mus musculus, Heart, ip; read-out: ED50

**Q.** Which ED50 does the source give for `N[C@@H]1Cc2c3n(c4ccccc24)C(=O)C[C@H]2CC[C@@H]1[C@@H]32.O=C(O)/C=C/C(=O)O` here?
**A.** 40 mg/kg

**Q.** With `N[C@@H]1Cc2c3n(c4ccccc24)C(=O)C[C@H]2CCC[C@@H]1[C@@H]32.O=C(O)/C=C/C(=O)O` as the compound, how does the ED50 read?
**A.** 32 mg/kg

**Q.** How did the ED50 turn out when `CC[C@]12CCC[C@@H]3[C@H]1c1c(c4c(O)cccc4n1C(=O)C2)C[C@H]3C(=O)NN` was run?
**A.** > 40 mg/kg

**Q.** Which ED50 does the source give for `N[C@@H]1Cc2c3n(c4ccccc24)C(=O)C[C@H]2CCCC[C@@H]1[C@@H]32.O=C(O)/C=C/C(=O)O` here?
**A.** 80 mg/kg

**Q.** `N[C@@H]1Cc2c3n(c4ccccc24)C(=O)CC[C@H]3C1.O=C(O)/C=C/C(=O)O` was tested. Which ED50 did it give?
**A.** > 40 mg/kg

**Q.** For `CC[C@]12CCC[C@@H]3[C@H]1c1c(c4cc(O)ccc4n1C(=O)C2)C[C@H]3C(=O)NCCN1CCCC1`, which ED50 is on record?
**A.** > 40 mg/kg

**Q.** `CCCC[C@@]12CCC[C@H]3[C@H](N)Cc4c(n(c5ccc(O)cc45)C(=O)C1)[C@H]32` was tested. Which ED50 did it give?
**A.** 12 mg/kg

**Q.** Which ED50 does the source give for `CC(C)[C@@]12CCC[C@H]3[C@H](N)Cc4c(n(c5ccc(O)cc45)C(=O)C1)[C@H]32` here?
**A.** 8.4 mg/kg

**Q.** Which ED50 does the source give for `C[C@@]12CCC[C@H]3[C@H](N)Cc4c(n(c5ccc(O)cc45)C(=O)C1)[C@H]32` here?
**A.** > 40 mg/kg

**Q.** For `CC[C@]12CCC[C@@H]3[C@H]1c1c(c4cc(O)ccc4n1C(=O)C2)C[C@H]3C(=O)OCCN1CCN(C)CC1`, which ED50 is on record?
**A.** 34 mg/kg

**Q.** How did the ED50 turn out when `N[C@@H]1Cc2c3n(c4ccc(O)cc24)C(=O)C[C@@]2(CCc4ccccc4)CCC[C@@H]1[C@@H]32` was run?
**A.** > 40 mg/kg

**Q.** How did the ED50 turn out when `N[C@@H]1Cc2c3n(c4ccc(O)cc24)C(=O)C[C@H]2CCC[C@@H]1[C@@H]32` was run?
**A.** > 40 mg/kg

**Q.** How did the ED50 turn out when `N[C@@H]1Cc2c3n(c4ccc(O)cc24)C(=O)C[C@@]2(Cc4ccccc4)CCC[C@@H]1[C@@H]32` was run?
**A.** > 40 mg/kg

**Q.** With `N[C@@H]1Cc2c3n(c4cccc(O)c24)C(=O)C[C@@]2(CCc4ccccc4)CCC[C@@H]1[C@@H]32` as the compound, how does the ED50 read?
**A.** > 40 mg/kg

**Q.** For `CC[C@@]12CCC[C@H]3CCc4c(n(c5ccccc45)C(=O)C1)[C@H]32`, which ED50 is on record?
**A.** > 40 mg/kg

**Q.** How did the ED50 turn out when `Cl.NCCc1cn(C(=O)CC2CCCCC2)c2ccccc12` was run?
**A.** 48 mg/kg

**Q.** How did the ED50 turn out when `CC[C@@]12CCC[C@H]3[C@H](N)Cc4c(n(c5cc(O)c(O)cc45)C(=O)C1)[C@H]32.Cl` was run?
**A.** 7 mg/kg

**Q.** With `C[C@@]12CCC[C@H]3[C@H](N)Cc4c(n(c5cc(O)c(O)cc45)C(=O)C1)[C@H]32.Cl` as the compound, how does the ED50 read?
**A.** 34 mg/kg

**Q.** With `CC[C@@]12CCC[C@H]3[C@H](N)Cc4c(n(c5cc(OC)c(OC)cc45)C(=O)C1)[C@H]32.Cl` as the compound, how does the ED50 read?
**A.** 34 mg/kg

**Q.** For `CC[C@@]12CCC[C@H]3[C@H](N)Cc4c(n(c5cccc(O)c45)C(=O)C1)[C@H]32.Cl`, which ED50 is on record?
**A.** 6 mg/kg

**Q.** With `CCC[C@@]12CCC[C@H]3[C@H](N)Cc4c(n(c5cc(O)c(O)cc45)C(=O)C1)[C@H]32.Cl` as the compound, how does the ED50 read?
**A.** 20 mg/kg

**Q.** How did the ED50 turn out when `Cl.N[C@@H]1Cc2c3n(c4cc(O)c(O)cc24)C(=O)C[C@H]2CCC[C@@H]1[C@@H]32` was run?
**A.** > 40 mg/kg

**Q.** Which ED50 does the source give for `C[C@@]12CCC[C@H]3[C@H](N)Cc4c(n(c5cccc(O)c45)C(=O)C1)[C@H]32.Cl` here?
**A.** 8 mg/kg

**Q.** For `CCC[C@@]12CCC[C@H]3[C@H](N)Cc4c(n(c5cccc(O)c45)C(=O)C1)[C@H]32.Cl`, which ED50 is on record?
**A.** 20 mg/kg

**Q.** `Cl.N[C@@H]1Cc2c3n(c4cccc(O)c24)C(=O)C[C@H]2CCC[C@@H]1[C@@H]32` (stereo in doubt; 10) was tested. Which ED50 did it give?
**A.** 10 mg/kg

**Q.** With `CC(C)N(CCC(C(N)=O)(c1ccccc1)c1ccccn1)C(C)C` (configuration not stated) [DISOPYRAMIDE] as the compound, how does the ED50 read?
**A.** 11.8 mg/kg
